Each block holds one compound with its values, some of them ahead of it.
What was measured:
[1] = Metabolic stability in cryopreserved human hepatocytes assessed as dehydrogenation at 1 uM incubated for 4 hrs; type: ADME, cell-based, Hepatocyte
[2] = Metabolic stability in cryopreserved human hepatocytes assessed as amide hydrolysis at 1 uM incubated for 4 hrs; type: ADME, cell-based, Hepatocyte
[3] = Metabolic stability in cryopreserved human hepatocytes assessed as O-dealkylation at 1 uM incubated for 4 hrs; type: ADME, cell-based, Hepatocyte
[4] = Metabolic stability in cryopreserved human hepatocytes assessed as glucuronidation at 1 uM incubated for 4 hrs; type: ADME, cell-based, Hepatocyte
[5] = Metabolic stability in cryopreserved human hepatocytes assessed as N-dealkylation at 1 uM incubated for 4 hrs; type: ADME, cell-based, Hepatocyte
[6] = Metabolic stability in cryopreserved human hepatocytes assessed as aliphatic hydroxylation at 1 uM incubated for 4 hrs; type: ADME, cell-based, Hepatocyte
[7] = target: T1, Aldehyde oxidase (Homo sapiens, UniProt Q06278); assay: Metabolic stability in human liver cytosol assessed as AOX1 mediated drug metabolism by measuring amide hydrolysis at 1 uM incubated up to 90 mins in presence of hydralazine by LC-MS/MS analysis; type: ADME, subcellular; conditions: 1.5 h
T1 sequence (Q06278 whole entry): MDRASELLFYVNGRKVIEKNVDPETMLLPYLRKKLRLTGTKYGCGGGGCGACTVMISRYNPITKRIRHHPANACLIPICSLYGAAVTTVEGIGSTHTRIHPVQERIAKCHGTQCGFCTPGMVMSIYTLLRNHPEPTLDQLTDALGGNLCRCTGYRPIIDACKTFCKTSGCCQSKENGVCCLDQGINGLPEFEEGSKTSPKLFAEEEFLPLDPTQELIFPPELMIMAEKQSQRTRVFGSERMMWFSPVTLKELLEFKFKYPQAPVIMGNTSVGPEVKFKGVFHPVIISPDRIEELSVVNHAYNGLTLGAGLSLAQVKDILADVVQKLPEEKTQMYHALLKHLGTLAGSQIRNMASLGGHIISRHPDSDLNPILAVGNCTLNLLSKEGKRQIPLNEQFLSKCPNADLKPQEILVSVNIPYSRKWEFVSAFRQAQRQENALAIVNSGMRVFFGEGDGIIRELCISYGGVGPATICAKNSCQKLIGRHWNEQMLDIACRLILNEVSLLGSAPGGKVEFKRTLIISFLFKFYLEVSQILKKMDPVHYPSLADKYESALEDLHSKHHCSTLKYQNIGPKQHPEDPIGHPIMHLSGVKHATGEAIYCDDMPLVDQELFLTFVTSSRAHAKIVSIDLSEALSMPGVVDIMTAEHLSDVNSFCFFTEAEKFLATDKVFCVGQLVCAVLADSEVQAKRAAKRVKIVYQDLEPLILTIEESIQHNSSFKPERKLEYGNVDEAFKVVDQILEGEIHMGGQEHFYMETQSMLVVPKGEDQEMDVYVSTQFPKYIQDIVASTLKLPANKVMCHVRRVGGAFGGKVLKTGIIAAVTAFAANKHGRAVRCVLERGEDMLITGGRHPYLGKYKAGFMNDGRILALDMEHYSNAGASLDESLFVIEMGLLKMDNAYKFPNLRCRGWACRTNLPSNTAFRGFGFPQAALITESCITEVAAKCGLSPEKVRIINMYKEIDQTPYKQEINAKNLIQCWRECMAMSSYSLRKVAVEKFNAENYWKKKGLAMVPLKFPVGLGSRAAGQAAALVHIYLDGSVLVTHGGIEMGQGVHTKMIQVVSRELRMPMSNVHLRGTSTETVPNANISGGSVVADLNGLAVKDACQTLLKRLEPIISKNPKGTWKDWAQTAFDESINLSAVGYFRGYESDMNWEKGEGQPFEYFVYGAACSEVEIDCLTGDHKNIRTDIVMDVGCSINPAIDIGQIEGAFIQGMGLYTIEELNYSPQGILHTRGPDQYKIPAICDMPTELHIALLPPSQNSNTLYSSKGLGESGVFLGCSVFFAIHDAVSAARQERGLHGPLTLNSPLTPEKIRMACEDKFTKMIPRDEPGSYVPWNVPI

[8] = target: T1, Aldehyde oxidase; assay: Metabolic stability in human liver cytosol assessed as AOX1 mediated drug metabolism by measuring hydroxylation at 1 uM incubated up to 90 mins in absence of hydralazine by LC-MS/MS analysis; type: ADME, subcellular; conditions: 1.5 h
[9] = Metabolic stability in cryopreserved human hepatocytes assessed as aromatic hydroxylation at 1 uM incubated for 4 hrs; type: ADME, cell-based, Hepatocyte
[10] = Metabolic stability in cryopreserved human hepatocytes assessed as aliphatic carbonylation at 1 uM incubated for 4 hrs; type: ADME, cell-based, Hepatocyte
[11] = Stability of the compound in PBS at pH 7.4 assessed as compound degradation at 10 uM incubated for 12 hrs by LC-MS analysis; type: physicochemical; conditions: buffer, pH 7.4, 12 h
Procedure, shortened: (§1)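 Nonenzymatic stability: 10 mM DMSO stock diluted to 10 μM in PBS, PBS/ACN (1:1), or DMSO; PBS/ACN-DMSO variant dried under nitrogen at 40 °C and redissolved in DMSO. Solutions kept in LC autosampler at 37 °C for 12 h; LC-MS injections at 0, 3, 6 and 12 h tracking remaining parent.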

[12] = Stability of the compound in PBS/ACN assessed as compound degradation at 10 uM measured after 3 hrs by LC-MS analysis; type: physicochemical; conditions: buffer; procedure, shortened: as §1
[13] = Stability of compound in PBS/ACN-DMSO assessed as compound degradation at 10 uM measured after 3 hrs by LC-MS analysis; type: physicochemical; conditions: read-out: Drug degradation; procedure, shortened: as §1
[14] = Stability of compound in DMSO at 10 uM incubated for 12 hrs by LC-MS analysis; type: physicochemical; procedure, shortened: as §1

- Drug metabolism [1]: Metabolite_Detected
- Drug metabolism [2]: Metabolite_Detected
- Drug metabolism [3]: Metabolite_Detected
- Drug metabolism [4]: Metabolite_Detected
SMILES: Cc1ncsc1-c1ccc([C@H](C)NC(=O)[C@@H]2C[C@@H](O)CN2C(=O)[C@@H](NC(=O)COCCOCCNC(=O)COc2c(-c3csc(N4CCOCC4)n3)ccc(F)c2F)C(C)(C)C)cc1

- Drug metabolism [5]: Metabolite_Detected
- Drug metabolism [2]: Metabolite_Detected
- Drug metabolism [3]: Metabolite_Detected
SMILES: O=C(COc1c(-c2csc(N3CCOCC3)n2)ccc(F)c1F)NCCOCCOCCNc1cccc2c1C(=O)N(C1CCC(=O)NC1=O)C2=O (configuration not stated)

- Drug metabolism [7]: Metabolite_Detected
- Drug metabolism [8]: Metabolite_Detected
SMILES: Cc1ncsc1-c1ccc([C@H](C)NC(=O)[C@@H]2C[C@@H](O)CN2C(=O)[C@@H](NC(=O)CCCCN(C)C(=O)COc2c(-c3csc(N4CCOCC4)n3)ccc(F)c2F)C(C)(C)C)cc1

- Drug metabolism [5]: Metabolite_Detected
- Drug metabolism [6]: Metabolite_Detected
- Drug metabolism [9]: Metabolite_Detected
- Drug metabolism [10]: Metabolite_Detected
SMILES: Cc1ncsc1-c1ccc([C@H](C)NC(=O)[C@@H]2C[C@@H](O)CN2C(=O)[C@@H](N)C(C)(C)C)cc1

- Drug metabolism [6]: Metabolite_Detected
- Drug metabolism [2]: Metabolite_Detected
- Drug metabolism [3]: Metabolite_Detected
SMILES: O=C(COc1cccc2c1C(=O)N(C1CCC(=O)NC1=O)C2=O)NCCOCCOCCNC(=O)COc1c(-c2csc(N3CCOCC3)n2)ccc(F)c1F (configuration not stated)

- Drug metabolism [5]: Metabolite_Detected
- Drug metabolism [2]: Metabolite_Detected
- Drug metabolism [3]: Metabolite_Detected
SMILES: O=C(COc1cccc2c1C(=O)N(C1CCC(=O)NC1=O)C2=O)NCCCCCCCCNC(=O)COc1c(-c2csc(N3CCOCC3)n2)ccc(F)c1F (configuration not stated)

- Drug metabolism [7]: Metabolite_Detected
- Drug metabolism [8]: Metabolite_Detected
SMILES: Cc1ncsc1-c1ccc([C@H](C)NC(=O)[C@@H]2C[C@@H](O)CN2C(=O)[C@@H](NC(=O)CCCCNC(=O)COc2c(-c3csc(N4CCOCC4)n3)ccc(F)c2F)C(C)(C)C)cc1

Continued, compound first:

SMILES: Cc1sc2c(c1C)C(c1ccc(Cl)cc1)=N[C@@H](CC(=O)NCCCCCCCCNc1cccc3c1C(=O)N(C1CCC(=O)NC1=O)C3=O)c1nnc(C)n1-2 (some centres not stated)
- Drug metabolism [5]: Metabolite_Detected
- Drug metabolism [6]: Metabolite_Detected
- Drug metabolism [1]: Metabolite_Detected

SMILES: Cc1sc2c(c1C)C(c1ccc(Cl)cc1)=N[C@@H](CC(=O)O)c1nnc(C)n1-2
- Drug metabolism [6]: Metabolite_Detected

SMILES: O=C(COc1c(-c2csc(N3CCOCC3)n2)ccc(F)c1F)NCCCCCCCCNc1cccc2c1C(=O)N(C1CCC(=O)NC1=O)C2=O (configuration not stated)
- Drug metabolism [5]: Metabolite_Detected
- Drug metabolism [6]: Metabolite_Detected
- Drug metabolism [2]: Metabolite_Detected
- Drug metabolism [3]: Metabolite_Detected

SMILES: Nc1cccc2c1C(=O)N(C1CCC(=O)NC1=O)C2=O (configuration not stated) [POMALIDOMIDE]
- Drug metabolism [2]: Metabolite_Detected

SMILES: Cc1sc2c(c1C)C(c1ccc(Cl)cc1)=N[C@@H](CC(=O)NCCCCNC(=O)COc1cccc3c1C(=O)N(C1CCC(=O)NC1=O)C3=O)c1nnc(C)n1-2 (some centres not stated)
- Stabilty [11]: Unstable
- Stabilty [12]: Unstable
- degraded at 3 h, 10 µM [13]: 10%
- Stabilty [14]: Stable

SMILES: Oc1c(-c2csc(N3CCOCC3)n2)ccc(F)c1F
- Drug metabolism [6]: Metabolite_Detected
- Drug metabolism [3]: Metabolite_Detected
- Drug metabolism [4]: Metabolite_Detected

From ChEMBL document CHEMBL4665847, “Understanding the Metabolism of Proteolysis Targeting Chimeras (PROTACs): The Next Step toward Pharmaceutical Applications” (J Med Chem, 2020)
